NRP1-CendR mod: NRP-1/CendR interaction modulation | inhibition, % at 25 µM | FAM-RPARPAR peptide binding to NRP-1, fluorescence polarization | 360,000 compounds, 0.85% hits | O14786;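 active = inhibition or corrected inhibition above about 18%, plus a signal ratio from 0.5 to 1.5, limit read from the data, passing the limit was not always enough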
M18AAP inhibitor: blocks P. falciparum M18 aspartyl aminopeptidase; inhibition, % at 7.35 µM; 290,000 compounds, 1.2% hits; recombinant PfM18AAP, H-Glu-NHMec fluorogenic cleavage;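 active = inhibition above the campaign mean inhibition over all tested compounds plus 3 SD, cut at about 28% in these data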;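 also: 0% = plate median of test compound wells and 100% = 2 mM ZnCl2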
sPLA2-III inh: Inhibits HGIII-sPLA2 liposome hydrolysis, primary screen; QFRET BODIPY PC-A2 liposome hydrolysis, fluorescence; inhibition, % at 12.2 µM; 370,000 compounds, 0.56% hits;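 active = inhibition above mean plus 3 SD of compounds lying within the high and low control bounds, cut at about 19% in these data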;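 also: 0% = median of test compound wells and 100% = no enzyme DMSO wells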
Target sequence (Q9NZ20 whole entry, looked up): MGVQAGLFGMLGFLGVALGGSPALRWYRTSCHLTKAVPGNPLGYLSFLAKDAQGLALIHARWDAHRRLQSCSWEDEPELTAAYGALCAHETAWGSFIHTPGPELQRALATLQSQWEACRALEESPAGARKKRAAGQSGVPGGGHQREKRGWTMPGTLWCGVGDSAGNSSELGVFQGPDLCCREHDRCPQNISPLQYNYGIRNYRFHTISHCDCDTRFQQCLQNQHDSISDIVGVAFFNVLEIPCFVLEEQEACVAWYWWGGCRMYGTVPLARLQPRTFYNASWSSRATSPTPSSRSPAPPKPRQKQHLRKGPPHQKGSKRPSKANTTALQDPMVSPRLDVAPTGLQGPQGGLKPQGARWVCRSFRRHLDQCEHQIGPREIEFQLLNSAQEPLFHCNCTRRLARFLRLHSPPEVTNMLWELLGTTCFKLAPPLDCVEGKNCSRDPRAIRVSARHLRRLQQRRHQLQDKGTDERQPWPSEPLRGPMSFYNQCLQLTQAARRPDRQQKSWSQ
Arrestin-AP2 inh: inhibitors of human beta-arrestin and AP2 interaction. 340,000 compounds, 0.31% hits. FITC-arrestin peptide / GST-AP2 beads, flow cytometry; AP2 beta2 appendage carries R879A mutation. inhibition, % at 10 µM. AID 504490;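 active = inhibition above a set limit, near 3 SD of compounds lacking own fluorescence, cut at about 54% in these data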;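 also: plate controls were DMSO wells for no effect and 5 µM unlabelled arrestin peptide for full effect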
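System: GST-AP2 R879A glutathione beads. Medium: PBS with 0.05% Tween 20 and 0.1% BSA. Also added: FITC-arrestin peptide, 50 nM. Incubation: 12 min plus 1 h, RT. Measured by: high-throughput flow cytometry of beads, ex 488, em 535 nm. Evaluation: percent drop in bead-associated FITC signal.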
HTR2A ag: mouse HTR2A agonism via beta-arrestin recruitment. P35363. AID 624169. CHO-K1 mHTR2A beta-arrestin complementation, luminescence; percent of 30 µM serotonin response. 360,000 compounds, 0.66% hits. activation, % at 7.6 µM;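 active = activation above a run cutoff, the mean activation of all tested compounds plus 3 SD, cut at about 14% in these data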;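 also: 0% = plate median of compound wells and 100% = 30 µM serotonin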
Lipid droplet: hepatic lipid droplet formation modulation. AML12 mouse hepatocytes, oleate lipid droplets, BODIPY imaging. inhibition, % at 6.5 µM. 240,000 compounds, 0.4% hits;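 active = lipid droplet intensity inhibited by at least 50%, with more than 500 cells counted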
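Material – AML12 mouse liver cells · Also added – oleate loading, 100 µM · Compound dosing – 6.5 µM single-point dosing · Times – overnight treatment with compound plus oleate · Measured by – fluorescence imaging, 20x objective, two fields per well · Read-out – percent inhibition of filter-corrected integrated lipid droplet intensity per well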
MOR ag counter: counter-screen for mouse HTR2A agonists: human mu opioid receptor agonists; 2,300 compounds, 5.3% hits; AID 624380; U2OS OPRM1 beta-arrestin PathHunter, luminescence; DMSO 0%, DAMGO 9.3 µM 100%; activation, % at 9.3 µM; shares compounds with HTR2A ag;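 active = mean activation above the mean of DMSO-only wells plus 3 SD, cut at about 0.5% in these data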
HTR2A ag conf: mouse HTR2A agonism confirmed; shares compounds with HTR2A ag; CHO-K1 PathHunter beta-arrestin recruitment, luminescence; DMSO 0%, 30 µM serotonin 100%; activation, % at 7.6 µM; 2,300 compounds, 19% hits; AID 624381;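 active = mean activation across triplicates above the hit threshold derived in the original primary screen, cut at about 15% in these data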
Numbers without * were called inactive; x = not tested or not shown. Compounds with a hit are over-represented: about 3.3% of the library has one in this group of screens.

SMILES	NRP1-CendR mod	M18AAP inhibitor	sPLA2-III inh	Arrestin-AP2 inh	HTR2A ag	Lipid droplet	MOR ag counter	HTR2A ag conf
Cc1ccsc1CN(C)C(=O)CN1C(=O)NC2(CCCc3ccccc32)C1=O (configuration not stated)	8	x	-4	-17	-2	x	x	x
Cc1nn(-c2ccccc2)c(N2CCCC2)c1/C=N/NC(=O)c1cc(-c2ccccn2)nc2ccccc12	7	5	-1	18	15*	-4	-1	-3
CC1(C(=O)Nc2ccccc2F)CCN1C(=O)Cc1ccc(-c2ccccc2)cc1 (configuration not stated)	8	x	-5	x	-6	x	x	x
COc1ccc(OC)c(S(=O)(=O)N/N=C\c2ccc3c(c2)OCO3)c1	-2	-6	-2	36	17*	1	-1	-1
COc1ccc(C(O)c2nc(-c3cccc(O)c3)cs2)cc1 (configuration not stated)	4	x	-26	x	17*	x	-1	-1
C/C(=N/NC(=O)CNC(=O)COc1ccccc1)c1ccc(Cl)cc1	2	0	-2	4	16*	-5	-1	-6
Cc1ccc(-c2nnc(Nc3ccc4c(c3)OCO4)c3ccccc23)cc1S(N)(=O)=O	-2	3	-7	0	15*	-5	0	4
N#CC1(NC(=O)CSc2ccccn2)CCCCC1	-1	x	2	-7	15*	x	-1	-4
CCS(=O)(=O)N1CCC(C(=O)NCCCN2CCN(c3ccccc3F)CC2)CC1	-7	-4	1	4	16*	x	-1	54*
COc1ccc(CN2C(=O)C(CC(=O)NC3CCCC3)CC(C(=O)N(C)C)=C2C)cc1 (configuration not stated)	4	x	7	x	30*	x	-1	-2
CC(=O)c1cccc(NC(=O)C(C)OC(=O)CCc2nc3ccccc3c(=O)[nH]2)c1 (configuration not stated)	13	x	8	4	-5	x	x	x
O=C(CN1CCC(NC(=O)NC2CCCC2)CC1)Nc1ccc2c(c1)OCCO2	x	x	7	x	x	x	x	x
Cc1cc([N+](=O)[O-])ccc1NC(=O)c1cncc(Br)c1	3	-2	2	-17	16*	-8	0	-5
CN(Cc1ccccc1)C(=O)[C@@H]1CCCN1C(=O)[C@@H]1CCCN1C(=O)c1ccccc1	0	x	12	x	9	x	x	x
CCOc1ccc(-n2c(SC/C=C/c3ccccc3)nnc2-c2cccs2)cc1	x	x	-11	x	x	x	x	x
COc1ccc(NC(=O)CN(C)CC(=O)N(C)C2(C#N)CCC(C)CC2)cc1 (configuration not stated)	-6	x	2	10	5	x	x	x
CC(C)Cn1c(-c2nn(C)cc2Cl)n[nH]c1=S	1	12	-5	3	-4	x	x	x
COc1ccc(/C=N/NC(=O)c2ccc(NC(=O)C3CCCCC3)cc2)cc1O	0	2	-1	34	20*	-2	-1	-3
Cc1[nH]c2ccccc2c1C(=O)C(=O)Nc1ccc2c(c1)OCCO2	3	1	-9	-8	0	2	x	x
COc1ccc(OCC(=O)NC(=S)NNC(=O)COc2ccc(Br)cc2Cl)cc1	4	25	-9	3	16*	-11	-1	-3
COC(=O)c1cc(OC)c(OC)cc1N=CC1=C(O)CC(C)(C)CC1=O	5	-5	5	-10	2	x	x	x
CC1CN(C(=O)Nc2ccc(F)cc2F)CC(C)O1 (configuration not stated)	-4	0	2	-12	4	0	x	x
CCO/N=C/C1=C(O)C(C(=O)OC)C(C)(C)CC1=O (configuration not stated)	-2	-10	-3	40	9	25	x	x
COc1ccc(NC(=O)C2CCCN2S(=O)(=O)c2ccc3c(c2)C(C)(C)C(=O)N3C)cc1 (configuration not stated)	3	x	-2	x	34*	x	0	-3
CCOc1ccc2ccccc2c1/C=N/NC(=O)c1ccncc1	-2	1	3	42	3	-2	x	x
